Among the data in ChEMBL document CHEMBL1146334, “3D-Quantitative structure-activity relationships of synthetic antileishmanial ring-substituted ether phospholipids” (Bioorg Med Chem, 2007) are HC50 and IC50 values, retold here.

The term HC50 denotes the concentration that lyses half of the red blood cells. The IC50 is the concentration that gives 50% inhibition. High values mean weaker potency, low ones greater potency.

Data set [1] in a line: Toxicity against red blood cells assessed as hemolytic activity. To be noted: human. The data set is classed as cell-based, Erythrocyte. The procedure, abridged:
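Human red cells from EDTA blood of healthy volunteers were washed thrice in PBS and mixed 1:1 with compound in PBS, 100 to 6.25, for 1 h at 37 °C. After centrifugation at 800g for 10 min, supernatant absorbance was read at 550 nm against 625 nm. % hemolysis = (A − A0)/(Amax − A0) × 100, with PBS as background and water as 100%. HC50 is the concentration giving 50% hemolysis.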

Data set [2] deals with THP-1. Nature of the data set: Cytotoxicity against human THP1 cells after 72 hrs. The data set is classed as functional, cell-based. Particulars: THP-1, 72 h. The procedure, abridged: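 THP1 cells at 1 × 10^6 cells/ml were exposed to test concentrations of 50 to 156 for 72 h. About 4 × 10^6 cells were then stained with PI (10 µg/ml) and SYBR-14 (0.1 mg/ml) in HEPES/NaCl/BSA buffer, pH 7.4, for 30 min at 37 °C. Flow cytometry used 488 nm excitation, analysed at least 10,000 cells, excluded autofluorescence and debris, and each experiment was repeated twice.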

The test system of data set [3] is Leishmania donovani. Nature of the data set: Antileishmanial activity against Leishmania donovani LEM703 by MTT assay. The format is functional, organism-based.
Data set [4] concerns Leishmania infantum. Nature of the data set: Antileishmanial activity against Leishmania infantum LEM235 by MTT assay. The data set is classed as functional, organism-based. (In general: Formazan colour is commonly taken as a measure of viable cells.)

With `C[N+](C)(C)CCOP(=O)([O-])OCCCCC=C1C2CC3CC(C2)CC1C3`, the HC50 in data set [1] is over 100 µM. Further, the figures for the IC50 in data set [2], in data set [3] and in data set [4] were over 500 µM, 4.99 µM and over 100 µM, respectively.
Consider `C[N+](C)(C)CCOP(=O)([O-])OCCCCCCCCCCC=C1CCCCC1`, for which the HC50 in data set [1] turned out to be 68.3 µM. Moreover, the IC50 in data set [2] amounted to 31.3 µM; in data set [3], 2.4 µM; in data set [4], 5.2 µM.
Turning to `C[N+]1(CCOP(=O)([O-])OCCCCC=C2C3CC4CC(C3)CC2C4)CCCCC1`, the IC50 in data set [3] and in data set [4] was over 100 µM in each case.
Regarding `C[N+](C)(C)C1CCCCC1OP(=O)([O-])OCCCCCCCCCCC=C1CCCCC1` (stereo not given), the HC50 in data set [1] stood at 59.8 µM. Moreover, the values for the IC50 in data set [3] and in data set [4] were 26.3 µM and over 100 µM, respectively.
On to `C[N+](C)(C)C1CCCC1OP(=O)([O-])OCCCCCCCCCCC=C1C2CC3CC(C2)CC1C3` (stereo not given), for which the HC50 in data set [1] was over 100 µM. The half-maximal inhibitory concentration (IC50) in data set [2] was 75 µM; in data set [3], 3.92 µM; in data set [4], 38 µM.
For the compound `C[N+]1(CCOP(=O)([O-])OCCCCCCCCCCC=C2CCCCC2)CCOCC1`, the IC50 in data set [3] came to 8.25 µM; in data set [4], 22.8 µM.
In the case of `C[N+]1(CCOP(=O)([O-])OCCCCCCCCCCC=C2C3CC4CC(C3)CC2C4)CCOCC1`, the HC50 in data set [1] was over 100 µM. The results for the IC50 in data set [2], in data set [3] and in data set [4] were 37.4 µM, 5.09 µM and 6.64 µM, respectively.
With `CCCCCCCCCCCC=C1CCC(OCCOP(=O)([O-])OCC[N+]2(C)CCOCC2)CC1` (stereo not given), in data set [1], the HC50 is over 100 µM. Moreover, the values for the IC50 in data set [3] and in data set [4] were 50.7 µM and 16.5 µM, respectively.
The corresponding values for `C[N+]1(CCOP(=O)([O-])OCCCCCCCCCCC=C2CCCCC2)CCCCC1` are over 100 µM, 8.7 µM and 47.6 µM.
Regarding `CCCCCCCCCCCCCCCCOP(=O)([O-])OCC[N+](C)(C)C` [MILTEFOSINE], in data set [1], the HC50 stood at 38.3 µM.
Turning to `C[N+](C)(C)CCOP(=O)([O-])OCCCCC=C1CCCCC1`, the IC50 in data set [3] and in data set [4] was over 100 µM in each case.
Turning to `CCCCCCCCCCCCCCCC=C1CCC(OCCOP(=O)([O-])OCC[N+]2(C)CCCCC2)CC1` (stereo not given), the HC50 in data set [1] was over 100 µM. The results for the IC50 in data set [2], in data set [3] and in data set [4] were 25.7 µM, 22 µM and 6.5 µM, respectively.
As for `C[N+]1(CCOP(=O)([O-])OCCCCC=C2C3CC4CC(C3)CC2C4)CCOCC1`, the results for the half-maximal inhibitory concentration (IC50) in data set [3] and in data set [4] were 46.9 µM and over 100 µM, respectively.
As for `C[N+]1(CCOP(=O)([O-])OCCCCC=C2CCCCC2)CCCCC1`, the IC50 in data set [3] and in data set [4] was over 100 µM throughout.
As for `C[N+](C)(C)CCOP(=O)([O-])OCCOC1CCCCC1`, the IC50 in data set [3] and in data set [4] was over 100 µM throughout.
For `C[N+]1(CCOP(=O)([O-])OCCCCC=C2CCCCC2)CCOCC1`, the IC50 in data set [3] and in data set [4] was over 100 µM each time.
In the case of `CCCCCCCCCCCCCC=C1CCC(OCCOP(=O)([O-])OCC[N+]2(C)CCCCC2)CC1` (stereo not given), the HC50 in data set [1] is over 100 µM. For the same compound, the IC50 in data set [2] came to 65 µM; in data set [3] it was 29.7 µM; in data set [4], 11.4 µM.
The corresponding values for `C[N+](C)(C)C1CCCCC1OP(=O)([O-])OCCCCCCCCCCC=C1C2CC3CC(C2)CC1C3` (stereo not given) are 66.6 µM, 39.7 µM, 16.6 µM and over 100 µM.
The corresponding values for `C[N+](C)(C)CCOP(=O)([O-])OCCCCCCCCCCCC1CCCCC1` are over 100 µM, 35.5 µM, 10.3 µM and 8.4 µM.
The corresponding values for `CCCCCCCCCCCCC1CCC(OCCOP(=O)([O-])OCC[N+](C)(C)C)CC1` (stereo not given) are 75.7 µM, 22.2 µM, 9.49 µM and 5.65 µM.
In the case of `CCCCCCCCCCCCCC=C1CCC(OCCOP(=O)([O-])OCC[N+]2(C)CCOCC2)CC1` (stereo not given), the HC50 in data set [1] is 58.8 µM. Also, the IC50 in data set [2] was found to be 20.4 µM; in data set [3], 38.6 µM; in data set [4], 15.5 µM.
The corresponding values for `C[N+](C)(C)C1CCCC1OP(=O)([O-])OCCCCCCCCCCC=C1CCCCC1` (stereo not given) are 76.3 µM, 30.7 µM, 8.56 µM and over 100 µM.
On to `C[N+]1(CCOP(=O)([O-])OCCOC2CCCCC2)CCCCC1`, for which the IC50 in data set [3] and in data set [4] was over 100 µM each time.
With `CCCCCCCCCCCCCCCC=C1CCC(OCCOP(=O)([O-])OCC[N+]2(C)CCOCC2)CC1` (stereo not given), in data set [1], the HC50 is over 100 µM. Moreover, the IC50 in data set [2] came out at 18.9 µM; in data set [3], 16.2 µM; in data set [4], 3.7 µM.
In the case of `C[N+](C)(C)CCOP(=O)([O-])OCCCCCCCCCCCC1C2CC3CC(C2)CC1C3` (stereo not given), the HC50 in data set [1] is over 100 µM. In addition, the IC50 is 169 µM in data set [2], 2.88 µM in data set [3] and 5.97 µM in data set [4].
The corresponding values for `CCCCCCCCCCCC=C1CCC(OCCOP(=O)([O-])OCC[N+](C)(C)C)CC1` (stereo not given) are 40.6 µM, 26 µM, 7.08 µM and 3.25 µM.
The corresponding values for `CCCCCCCCCCCCCC=C1CCC(OCCOP(=O)([O-])OCC[N+](C)(C)C)CC1` (stereo not given) are over 100 µM, 20.2 µM, 3.91 µM and 5.25 µM.
The corresponding values for `C[N+]1(CCOP(=O)([O-])OCCCCCCCCCCC=C2C3CC4CC(C3)CC2C4)CCCCC1` are over 100 µM, 169 µM, 5.41 µM and 22.6 µM.
With `CCCCCCCCCCCC=C1CCC(OCCOP(=O)([O-])OCC[N+]2(C)CCCCC2)CC1` (stereo not given), the values for the IC50 in data set [3] and in data set [4] were 22 µM and 23.1 µM, respectively.
Consider `C[N+](C)(C)CCOP(=O)([O-])OCCCCCC1C2CC3CC(C2)CC1C3` (stereo not given), for which the HC50 in data set [1] was over 100 µM. Moreover, the IC50 in data set [2] was 59.5 µM; in data set [3], 4.02 µM; in data set [4], over 100 µM.
In the case of `C[N+](C)(C)CCOP(=O)([O-])OCCCCCCCCCCC=C1C2CC3CC(C2)CC1C3`, in data set [1], the HC50 was over 100 µM. The IC50 in data set [2] came to 59.5 µM; in data set [3], 3.16 µM; in data set [4], 6.75 µM.
Regarding `C[N+]1(CCOP(=O)([O-])OCCOC2CCCCC2)CCOCC1`, the concentration for half-maximal inhibition (IC50) in data set [3] and in data set [4] was over 100 µM throughout.
Consider `CCCCCCCCCCCCCCCC=C1CCC(OCCOP(=O)([O-])OCC[N+](C)(C)C)CC1` (stereo not given), for which, in data set [1], the HC50 is over 100 µM. Besides, the IC50 came out at 45.1 µM in data set [3] and 21.2 µM in data set [4].
